Data on three molecules can be found in ChEMBL document CHEMBL1156152, “Targeted delivery of paclitaxel to tumor cells: synthesis and in vitro evaluation” (J Med Chem, 2010).

Data set [1] concerns KB-V1. Put plainly: Cytotoxicity against paclitaxel-resistant human KBV1 cells assessed as decrease in cell viability after 72 hrs by neutral red dye assay. The format is functional, cell-based. In a few lines:
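KB-V1 cells grown in D-MEM/F12 with 10% FBS, penicillin/streptomycin, 2 mM L-glutamine and vinblastine (1 μg/ml), 37 °C, 5% CO2. Plated at 20,000 cells/well, adhered 24 h, treated with graded concentrations in triplicate for 72 h; neutral red (50 μg/ml, 30 min) uptake, dye extracted in acidic ethanol, read at 570 nm.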

Data set [2] in a line: (§1) Cytotoxicity against paclitaxel-sensitive human KB3-1 cells assessed as decrease in cell viability after 72 hrs by neutral red dye assay. The format is functional, cell-based. As to conditions: KB 3-1, 72 h. In a few lines:
(§2)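 KB-3-1 head and neck cancer cells kept in D-MEM/F12 with 10% FBS, penicillin/streptomycin, 2 mM L-glutamine, 37 °C, 5% CO2. Seeded 20,000 cells/well, adhered 24 h, then given varying concentrations in triplicate for 72 h. Viable cells took up neutral red (50 μg/ml, 30 min); dye dissolved in 0.5 N HCl with 35% ethanol, absorbance 570 nm.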

The test system of data set [3] is KB 3-1. The description is as §1. In kind it is functional, cell-based. In a few lines: as §2
The subject of data set [4] is HUVEC. In words: Cytotoxicity against TPA-treated HUVEC assessed as decrease in cell viability after 72 hrs by neutral red dye assay. In kind it is cell-based. As to conditions: human. In a few lines: (§3)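 HUVECs cultured overnight with or without TPA (100 nM phorbol ester) to induce tissue factor, then plated 20,000 cells/well, adhered 24 h, and exposed to graded drug concentrations for 72 h in triplicate. Viability read by neutral red uptake (50 μg/ml, 30 min, 37 °C), PBS washes, dye extracted in 0.5 N HCl/35% ethanol, absorbance at 570 nm.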

The test system of data set [5] is HUVEC. In words: Cytotoxicity against HUVEC assessed as decrease in cell viability after 72 hrs by neutral red dye assay. As to conditions: human. The format is cell-based. In a few lines: as §3

Calls of active or inactive are those of the source. The rule behind the calls is not given here.

By IC50 is commonly meant the point on the concentration scale where inhibition reaches its midpoint. `CC(=O)O[C@H]1C(=O)[C@]2(C)[C@@H](OC(=O)CCC(=O)N[C@@H](Cc3ccccc3)C(=O)N[C@@H](Cc3ccccc3)C(=O)N[C@@H](CCCNC(=N)N)C(=O)CCl)C[C@H]3OC[C@@]3(OC(C)=O)[C@H]2[C@H](OC(=O)c2ccccc2)[C@]2(O)C[C@H](OC(=O)[C@H](O)[C@@H](NC(=O)c3ccccc3)c3ccccc3)C(C)=C1C2(C)C`: the outcome in data set [1] was inactive. For the same molecule, the IC50 in data set [2] was 130 nM. The Activity result in data set [3] was “Dose-dependent effect”.
As for `CC(=O)O[C@H]1C(=O)[C@@]2(C)[C@H]([C@H](OC(=O)c3ccccc3)[C@]3(O)C[C@H](OC(=O)[C@H](O)[C@@H](NC(=O)c4ccccc4)c4ccccc4)C(C)=C1C3(C)C)[C@]1(OC(C)=O)CO[C@@H]1C[C@@H]2O` [PACLITAXEL], in data set [1], the result was inactive. For the same molecule, the outcome in data set [4] and in data set [5] was Active. Moreover, the 50% inhibitory concentration (IC50) in data set [2] turned out to be 1.2 nM.
As to `CC(=O)O[C@H]1C(=O)[C@@]2(C)[C@H]([C@H](OC(=O)c3ccccc3)[C@]3(O)C[C@H](OC(=O)[C@H](OC(=O)CCC(=O)N[C@@H](Cc4ccccc4)C(=O)N[C@@H](Cc4ccccc4)C(=O)N[C@@H](CCCNC(=N)N)C(=O)CCl)[C@@H](NC(=O)c4ccccc4)c4ccccc4)C(C)=C1C3(C)C)[C@]1(OC(C)=O)CO[C@@H]1C[C@@H]2O`, in data set [1], the outcome was inactive. For the same molecule, the Activity result in data set [4] is “Not Active”; in data set [3], “Dose-dependent effect”. Moreover, in data set [2], the IC50 was 12 nM.
